The source of these data is PMC9394215 (Journal for Immunotherapy of Cancer, 2022).

Where two headings read alike, the source gives them in different places.

For data set [1], the target named is T1, NPP1 (Homo sapiens, UniProt P22413).
T1 sequence (P22413 98-925 limits assumed): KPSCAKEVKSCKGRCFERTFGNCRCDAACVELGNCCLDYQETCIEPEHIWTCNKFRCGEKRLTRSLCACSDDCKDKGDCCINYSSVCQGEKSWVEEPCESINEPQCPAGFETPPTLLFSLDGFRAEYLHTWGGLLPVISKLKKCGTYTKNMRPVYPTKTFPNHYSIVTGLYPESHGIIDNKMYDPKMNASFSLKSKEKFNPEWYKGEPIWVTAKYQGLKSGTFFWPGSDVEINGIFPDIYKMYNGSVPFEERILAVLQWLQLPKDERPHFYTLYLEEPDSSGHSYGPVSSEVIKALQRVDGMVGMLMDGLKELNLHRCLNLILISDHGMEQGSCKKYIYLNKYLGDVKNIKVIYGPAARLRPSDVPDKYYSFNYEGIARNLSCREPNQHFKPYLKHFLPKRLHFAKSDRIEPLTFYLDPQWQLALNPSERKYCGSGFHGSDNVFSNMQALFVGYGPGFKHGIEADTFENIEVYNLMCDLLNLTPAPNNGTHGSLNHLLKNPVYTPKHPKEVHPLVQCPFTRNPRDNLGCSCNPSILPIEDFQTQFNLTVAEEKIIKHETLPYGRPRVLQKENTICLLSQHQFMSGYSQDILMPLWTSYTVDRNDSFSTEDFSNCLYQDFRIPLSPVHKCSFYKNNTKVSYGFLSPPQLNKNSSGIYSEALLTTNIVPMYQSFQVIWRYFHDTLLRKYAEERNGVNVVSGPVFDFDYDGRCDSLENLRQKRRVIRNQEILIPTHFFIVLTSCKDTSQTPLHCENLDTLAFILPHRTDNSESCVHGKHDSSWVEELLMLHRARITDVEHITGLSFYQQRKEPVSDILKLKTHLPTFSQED
Briefly: NPP1 assay. Type of data set: biochemical. An outline of the steps: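 Crude soluble NPP1 (800 ng, Sf9-expressed) was incubated with 50 µM test compound, 2% DMSO and 300 µM ATP. Buffer: 10 mM CHES, pH 9.0, 2 mM CaCl2, 1 mM MgCl2; 30 min at 37°C with shaking. The reaction was stopped by 5 min at 90°C, then cooled on ice. Product AMP was quantified by capillary electrophoresis.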

The conditions of data set [2]: stated without method or reference; cited from earlier work.
The target of data set [3] is T2, human CD39 (Homo sapiens, UniProt P49961).
T2 sequence (P49961 1-510): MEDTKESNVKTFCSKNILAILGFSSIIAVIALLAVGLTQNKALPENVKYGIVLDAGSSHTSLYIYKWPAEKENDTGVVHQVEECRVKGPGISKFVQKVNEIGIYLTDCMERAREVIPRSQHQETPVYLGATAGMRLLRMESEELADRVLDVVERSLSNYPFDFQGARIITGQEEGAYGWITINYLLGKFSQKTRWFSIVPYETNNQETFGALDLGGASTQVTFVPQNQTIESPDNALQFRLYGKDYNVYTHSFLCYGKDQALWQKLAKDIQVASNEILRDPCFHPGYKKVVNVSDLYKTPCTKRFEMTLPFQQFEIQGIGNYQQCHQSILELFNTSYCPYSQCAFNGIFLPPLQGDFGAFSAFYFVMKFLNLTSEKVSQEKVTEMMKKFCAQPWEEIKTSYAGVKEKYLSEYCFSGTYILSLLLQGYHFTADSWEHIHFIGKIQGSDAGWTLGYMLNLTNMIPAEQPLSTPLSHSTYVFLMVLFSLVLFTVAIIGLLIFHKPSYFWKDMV
Briefly: Inhibition type experiments, malachite green assay on recombinant human CD39. Type of data set: biochemical.

Data set [4] has as its system melanoma (Ma-Mel-65) cell membrane preparations. The data set can be described thus: Malachite green assay, ATP hydrolysis by melanoma cell membrane preparations. Type of data set: biochemical, human. The conditions noted are these: increasing concentrations of ceritinib, 50 µM ATP. An outline of the steps:
(§1)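 Crude membranes came from ~90% confluent MDA-MB-231 or Ma-Mel-65 cells. Cells were homogenised in Tris/EDTA/saccharose/PMSF buffer, pH 7.4, and centrifuged at 1000 g, then 48,000 g for 1 h at 4°C. Pellets were washed and stored at −80°C in 50 mM Tris-HCl, pH 7.4. ATP hydrolysis (50 µM ATP, HEPES/Ca/Mg pH 7.4) was run with increasing test compound concentrations for 15 min at 37°C. Phosphate was read by malachite green (600 nm); triplicates, n=3.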

The conditions of data set [5]: cited from earlier work.
Data set [6] concerns TNBC (MDA-MB-231) cell membrane preparations. The data set can be described thus: Malachite green assay, ATP hydrolysis by TNBC cell membrane preparations. Particulars: increasing concentrations of ceritinib, 50 µM ATP. In kind it is biochemical, human. The essentials: as §1
Data set [7] has as its system TNBC (MDA-MB-231) cells. Briefly: Extracellular eATP hydrolysis on live TNBC cells. In kind it is cell-based, human. The conditions noted are these: 1, 10, 100 µM, significant at 10 µM, 20 µM eATP.
For data set [8] the following is noted: cited from earlier work. This is another data set of the same source.

As for `Cc1cc(Nc2ncc(Cl)c(Nc3ccccc3S(=O)(=O)C(C)C)n2)c(OC(C)C)cc1C1CCNCC1` [ceritinib, Ceritinib], the IC50 in data set [1] is over 50 µM. In addition, the inhibition at 50 µM in data set [1] (read-out: % inhibition at 50 µM) was 8%. Besides, in data set [2], the “pKb of the piperidine nitrogen” value is on record as about 10. Besides, in data set [3], the Ki is 11 µM. Moreover, the inhibition type result in data set [3] (Km unchanged, Vmax decreased, Hanes-Woolf plot) is given as “non-competitive, allosteric”. Besides, the “ATPase activity of cancer cell membranes” value in data set [4] and in data set [6] was “decreased significantly” in each case. Further, the “average concentration in tumor tissue” value in data set [5] (brain tumor patients, after the 10th applied dose, steady state) is reported as 36 µM; in data set [5] (brain tumors, steady-state conditions) it was 36 nmol/g. Besides, the “range of concentration in tumor tissue” value in data set [5] (brain tumor patients, after the 10th applied dose) is 2 to 139 µM. For the same molecule, the “concentration in tumor tissues in some patients” value in data set [5] is on record as “above 100 µM”. The “inhibition of hydrolysis of eATP added to live cells” value in data set [7] was “concentration-dependent inhibition”. The metabolic stability result in data set [8] is listed as “metabolically highly stable”.
